pIC50, pKd: −log10 of the molar value. Activity calls are given as the source filed them. The calls are words filed in the database; no cut-off is given here.
Columns and labels:
ACHN [1] = experiment: Cytotoxicity against human ACHN cells harboring shPRDX1 gene assessed as reduction in cell viability measured after 72 hrs by CCK8 assay; type: functional, cell-based
Procedure, shortened: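 Transfectants were selected with puromycin (1 μg/mL), and knockdown was confirmed by immunoblot. Viability was read by CCK-8 after 72 h of compound exposure in 384-well plates at 400–800 cells/well in MEM with 10% FBS, and IC50 was taken from dose-response curves.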

[2] = Toxicity in Balb/c nu/nu mouse xenografted with human ACHN cells assessed as effect on survival at 50 mg/kg, ip administered once daily for 21 days; type: organism-based; details: in vivo, 504 h
Procedure, shortened: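 Nude mice (Balb/c nu/nu) bearing ACHN flank xenografts received sorafenib tosylate 50 mg/kg, given as a 10× stock in Cremophor EL diluted in PBS. Treatment alongside PBS control for three weeks. Survival and body weight monitored.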

HK-2 = experiment: Cytotoxicity against human HK2 cells assessed as reduction in cell viability measured after 72 hrs by CCK8 assay; type: cell-based; details: HK-2, 72 h
Procedure, shortened: (§1)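 Cells were grown in 10% FBS medium: MEM for ACHN, RPMI1640 for OS-RC-2 and 786-O, DMEM for HK-2. They were seeded at 400–800 cells/well in 384-well plates and treated with a range of compound concentrations or solvent control, with sorafenib as positive control. After 72 h, CCK-8 absorbance was read at 450 nm in triplicate, and IC50 was taken from dose-response curves.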

786-0 = experiment: Cytotoxicity against human 786-O cells assessed as reduction in cell viability measured after 72 hrs by CCK8 assay; type: functional, cell-based; details: 786-0, 72 h; procedure, shortened: as §1
ACHN [3] = experiment: Cytotoxicity against human ACHN cells assessed as reduction in cell viability measured after 72 hrs by CCK8 assay; type: functional, cell-based; procedure, shortened: as §1
[4] = Toxicity in Balb/c nu/nu mouse xenografted with human ACHN cells assessed as decrease in body weight at 50 mg/kg, ip administered once daily for 21 days; details: in vivo, 504 h
ACHN [5] = experiment: Antitumor activity against human ACHN cells xenografted in Balb/c nu/nu mouse assessed as tumor weight at 50 mg/kg, ip administered once daily for 21 days measured post-last dose by caliper method (reference value: 0.55 +/- 0.13 g); type: functional
OS-RC-2 = experiment: Cytotoxicity against human OS-RC2 cells assessed as reduction in cell viability measured after 72 hrs by CCK8 assay; type: functional, cell-based; details: OS-RC-2, 72 h; procedure, shortened: as §1
[6] = target: T1, Peroxiredoxin-1 (Homo sapiens) (UniProt Q06830); experiment: Activation of PRDX1 in human ACHN cells assessed as reduction in reactive oxygen species level at 25 to 50 nM measured after 24 hrs by Cell-rox reagent-based flow cytometry
T1 sequence (whole entry): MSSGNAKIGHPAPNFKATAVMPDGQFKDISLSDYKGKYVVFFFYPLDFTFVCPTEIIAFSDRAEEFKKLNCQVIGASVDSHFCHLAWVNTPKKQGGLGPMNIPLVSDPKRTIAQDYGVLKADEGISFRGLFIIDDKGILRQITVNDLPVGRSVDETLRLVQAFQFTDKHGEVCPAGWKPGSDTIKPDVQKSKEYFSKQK
Procedure, shortened: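 ACHN cells grown 24 h in MEM + 10% FBS, reseeded at 2 × 10^4 cells/well and exposed to 0, 25 or 50 nM for 24 h. Harvested cells loaded with CellROX oxidative stress reagent 5 μM, 30 min at 37 °C in the dark, then read by flow cytometry. shPRDX1 line: stable knockdown selected with puromycin (1 μg/mL) before dosing. Mean ± SD.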

ACHN [7] = experiment: Selectivity ratio of IC50 for cytotoxicity against human ACHN cells harboring shPRDX1 gene to IC50 for Cytotoxicity against human ACHN cells; type: functional
ACHN [8] = experiment: Down regulation of HK2 mRNA expression in human ACHN cells at 25 to 50 nM measured after 24 hrs by qRT-PCR analysis; type: functional, cell-based
ACHN [9] = experiment: Down regulation of HIF1A mRNA expression in human ACHN cells at 25 to 50 nM measured after 24 hrs by qRT-PCR analysis; type: functional, cell-based
ACHN [10] = experiment: Down regulation of ETS1 mRNA expression in human ACHN cells at 25 to 50 nM measured after 24 hrs by qRT-PCR analysis; type: functional, cell-based
ACHN [11] = experiment: Antitumor activity against human ACHN cells xenografted in Balb/c nu/nu mouse assessed as tumor growth inhibition at 0.8 mg/kg, ip administered once daily for 21 days measured post-last dose by TUNEL staining-based assay; type: functional, organism-based
Procedure, shortened: (§2)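 Male athymic Balb/c nu/nu mice, four weeks old, acclimatised 1 week. 10^7 ACHN cells in 0.2 mL PBS injected into the right flank. At about 150 mm3, mice randomised into PBS control or 0.8 mg/kg groups, dosed ip daily for three weeks. Tumours measured by caliper (volume = 0.5 × L × W²) with body weight recorded. Endpoint tumour weight, sections stained by H&E and TUNEL. Tissue lysed for immunoblot.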

ACHN [12] = experiment: Antitumor activity against human ACHN cells xenografted in Balb/c nu/nu mouse assessed as tumor weight at 0.8 mg/kg, ip administered once daily for 21 days measured post-last dose by caliper method (reference value: 0.55 +/- 0.13 g); type: functional; procedure, shortened: as §2
Peroxiredoxin-1 = target: T2, Peroxiredoxin-1 (Homo sapiens, UniProt Q06830); experiment: Binding affinity to full-length human PRDX1 by surface plasmon resonance analysis
T2 sequence (Q06830 whole entry): T1 sequence (whole entry)
Procedure, shortened: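 Full-length human PRDX1 immobilised on a CM5 chip (Biacore T100). Analyte concentration series diluted in 10 mM Hepes pH 7.4, injected over the protein surface and a protein-free reference surface in a single step.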

ACHN [13] = experiment: Down regulation of LDHA mRNA expression in human ACHN cells at 25 to 50 nM measured after 24 hrs by qRT-PCR analysis; type: functional, cell-based
ACHN [14] = experiment: Down regulation of MET mRNA expression in human ACHN cells at 25 to 50 nM measured after 24 hrs by qRT-PCR analysis; type: functional, cell-based
ACHN [15] = experiment: Down regulation of SOD2 mRNA expression in human ACHN cells at 25 to 50 nM measured after 24 hrs by qRT-PCR analysis; type: functional, cell-based
Mus musculus [16] = experiment: Up regulation of PRDX1 expression in human ACHN cells xenografted Balb/c nu/nu mouse at 0.8 mg/kg, ip administered once daily for 21 days measured post-last dose by immunoblot analysis; type: functional, organism-based; procedure, shortened: as §2
ACHN [17] = experiment: Down regulation of SLC2A1 mRNA expression in human ACHN cells at 25 to 50 nM measured after 24 hrs by qRT-PCR analysis; type: functional, cell-based
[18] = Toxicity in Balb/c nu/nu mouse xenografted with human ACHN cells assessed as effect on survival at 0.8 mg/kg, ip administered once daily for 21 days; type: organism-based; details: in vivo, 504 h; procedure, shortened: as §2
ACHN [19] = experiment: Up regulation of PRDX1 mRNA expression in human ACHN cells at 25 to 50 nM measured after 24 hrs by qRT-PCR analysis; type: functional, cell-based
[20] = target: T1, Peroxiredoxin-1 (Homo sapiens); experiment: Induction of PRDX1 nuclear translocation in human ACHN cells at 25 to 50 nM measured after 24 hrs by DAPI staining-based microscopic analysis; type: cell-based
Procedure, shortened: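 ACHN cells exposed 24 h to 25 or 50 nM, fixed in 4% paraformaldehyde 10 min and permeabilised with 0.5% Triton X-100. Blocked with 10% FBS, 4 °C, 12 h. Stained with anti-PRDX1 overnight, FITC secondary 2 h RT, DAPI nuclear counterstain. Confocal imaging scored mean fluorescence intensity (n = 9).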

ACHN [21] = experiment: Down regulation of EGFR mRNA expression in human ACHN cells at 25 to 50 nM measured after 24 hrs by qRT-PCR analysis; type: functional, cell-based
[22] = Toxicity in Balb/c nu/nu mouse xenografted with human ACHN cells assessed as decrease in body weight at 0.8 mg/kg, ip administered once daily for 21 days; type: organism-based; details: in vivo, 504 h; procedure, shortened: as §2
Mus musculus [23] = experiment: Up regulation of PRDX1 mRNA expression in human ACHN cells xenografted Balb/c nu/nu mouse at 0.8 mg/kg, ip administered once daily for 21 days measured post-last dose by qRT-PCR analysis; type: functional, organism-based
ACHN [24] = experiment: Up regulation of nuclear PRDX1 expression in human ACHN cells at 25 to 50 nM measured after 24 hrs by immunoblot analysis; type: functional, cell-based
Procedure, shortened: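 ACHN cells treated 24 h with 25 or 50 nM, then nuclear and cytosolic extracts prepared. Lysis in RIPA buffer, BCA quantitation, 30–50 μg protein resolved on 10% or 12% gels. Blotted with anti-PRDX1 (1:1000) and β-actin (1:3000), band ratio PRDX1/β-actin reported as fold change. Mean ± SD.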

ACHN [25] = experiment: Antitumor activity against human ACHN cells xenografted in Balb/c nu/nu mouse assessed as tumor growth inhibition at 0.8 mg/kg, ip administered once daily for 21 days measured post-last dose by H and E staining-based assay; type: functional, organism-based; procedure, shortened: as §2

## CNC(=O)c1cc(Oc2ccc(NC(=O)Nc3ccc(Cl)c(C(F)(F)F)c3)cc2)ccn1 [SORAFENIB]
ACHN [1]; achn
  IC50: Not Active
[2]
  Activity: Non-Toxic
HK-2
  pIC50: 5.59
786-0
  pIC50: 4.89
ACHN [3]
  pIC50: 5.48
[4]
  Activity: Toxic
ACHN [5]
  Activity: 0.12 g
OS-RC-2
  pIC50: 4.85

## C/C=C(\C)[C@H](O[C@@H]1O[C@H](CO)[C@@H](O)[C@H](O)[C@H]1O)[C@H](C)/C=C(C)/C=C/C/C(C)=C/Cc1nc(OC)c(OC)c(O)c1C
[6]
  Activity: Active
ACHN [7]
  Ratio IC50: 4
ACHN [8]
  Activity: Active
ACHN [9]
  Activity: Active
ACHN [10]
  Activity: Active
ACHN [1]; Homo sapiens, ACHN, 72 h, read-out: IC50
  pIC50: 6.02
ACHN [11]
  TGI: Active
ACHN [12]
  Activity: 0.23 g
Peroxiredoxin-1
  pKd: 5.74
HK-2
  pIC50: < 4.00
ACHN [13]
  Activity: Active
ACHN [14]
  Activity: Active
ACHN [15]
  Activity: Active
786-0
  pIC50: < 4.00
Mus musculus [16]
  Activity: Active
ACHN [17]
  Activity: Active
[18]
  Activity: Non-Toxic
ACHN [19]
  Activity: Active
[20]
  Activity: Active
ACHN [21]
  Activity: Active
[22]
  Activity: Non-Toxic
Mus musculus [23]
  Activity: Active
ACHN [24]
  Activity: Active
ACHN [3]
  pIC50: 6.68
ACHN [25]
  TGI: Active
OS-RC-2
  pIC50: < 4.00

Source: ChEMBL document CHEMBL4311948, “Exploring the Natural Piericidins as Anti-Renal Cell Carcinoma Agents Targeting Peroxiredoxin 1” (J Med Chem, 2019)
